{"source": "ChEMBL document CHEMBL1157612", "about": "“Synthesis and biological activities of 2-amino-1-arylidenamino imidazoles as orally active anticancer agents” (J Med Chem, 2010)", "key": {"[1]": {"system": "NUGC-3", "assay": "Anticancer activity against human NUGC3 cells after 72 hrs by MTS/PMS assay", "type": "functional, cell-based", "details": "NUGC-3, 72 h", "summary_of_the_method": "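NUGC-3 gastric cancer cells seeded 4500/well, grown 24 h at 37 °C, 5% CO2, then exposed 72 h to a concentration series, duplicate wells per concentration, final DMSO ≤0.3%. Controls were actinomycin D 10 nM and 0.3% DMSO vehicle. Viability read colorimetrically by MTS/PMS. IC50 is the concentration giving 50% growth inhibition, reported as mean of triplicate wells from at least three experiments.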"}, "[2]": {"species_on_record": "Bos taurus", "assay": "Displacement of [3H]colchicine from bovine brain tubulin after 1 hr by scintillation counting"}, "[3]": {"assay": "Inhibition of bovine brain tubulin polymerization by turbidity assay", "design": "species or system Bos taurus"}, "[4]": {"species_on_record": "Bos taurus", "assay": "Displacement of [3H]colchicine from bovine brain tubulin at 25 uM after 1 hr by scintillation counting"}, "[5]": {"system": "NUGC-3", "assay": "Induction of apoptosis in human NUGC3 cells assessed as DNA fragmentation at 100 nM by ethidium bromide staining-based agarose gel electrophoresis", "type": "functional, cell-based"}, "[6]": {"system": "P388", "assay": "Anticancer activity against mouse P388 cells xenografted in DBA/2J mouse assessed as increase in mouse life span at 2.5 mg/kg, iv administered daily for 4 consecutive days", "type": "functional", "summary_of_the_method": "(§1)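 Female DBA/2J mice, 5 weeks old, each inoculated iv with 1 × 10^6 P388 cells (grown in RPMI 1640 with nonessential amino acids, 50 μM 2-mercaptoethanol, 10% FBS). Compound was given iv starting one day after inoculation. Groups of 7–8 mice plus vehicle controls, monitored twice daily. Percentage increase in life span calculated from median survival time, normalised to controls.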"}, "[7]": {"system": "P388", "assay": "Anticancer activity against mouse P388 cells xenografted in DBA/2J mouse assessed as increase in mouse life span at 100 mg/kg, po administered daily for 9 consecutive days", "type": "functional", "summary_of_the_method": "(§2)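 Female DBA/2J mice, 5 weeks old, each given 1 × 10^6 P388 cells iv. Oral dosing by gavage (0.1 mL) started one day after inoculation. Compound was dissolved in DMSO and diluted in 0.5% carboxymethyl cellulose (final DMSO <0.5%). Groups of 7–8 mice; vehicle-only controls. Survival checked twice daily. Result is percentage increase in median survival time relative to the control group.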"}, "[8]": {"system": "MKN-45", "assay": "Ex vivo antiproliferative activity against human MKN45 cells xenografted in nude mouse assessed as drug concentration reducing 50% of BrdU labeling index after 96 hrs by immunostaining", "type": "functional, cell-based", "details": "MKN-45, 96 h", "summary_of_the_method": "(§3)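 MKN-45 or SW-480 cells (1 × 10^6) grown subcutaneously in nude mice to ~1 cm3; tumors cut into 1–2 mm pieces and histocultured on gelatin gels in MEM/DMEM with 10% FBS at 37 °C. After 3 days, exposed 96 h to 0.0001–10 μg/mL, then 40 μM BrdU for 48 h. Fixed, paraffin-sectioned, BrdU-immunostained with hematoxylin counterstain. Labeling index = BrdU-positive/total tumor cells; IC50 taken as concentration halving LI.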"}, "[9]": {"system": "Mus musculus", "assay": "Toxicity in DBA/2J mouse xenografted with mouse P388 cells assessed as body weight loss at 2.5 to 7.5 mg/kg, iv administered daily for 4 consecutive days", "type": "organism-based", "design": "dose 2.5-7.5 mg/kg, route intravenous", "details": "in vivo"}, "[10]": {"system": "P388", "assay": "Anticancer activity against mouse P388 cells xenografted in DBA/2J mouse assessed as increase in mouse life span at 200 mg/kg, po administered daily for 9 consecutive days", "type": "functional", "summary_of_the_method": "as §2"}, "[11]": {"system": "MKN-45", "assay": "Ex vivo antiproliferative activity against human MKN45 cells xenografted in nude mouse assessed as BrdU incorporation into DNA after 96 hrs by immunostaining", "type": "functional, cell-based", "summary_of_the_method": "as §3"}, "[12]": {"system": "P388", "assay": "Anticancer activity against mouse P388 cells xenografted in DBA/2J mouse assessed as increase in mouse life span at 25 mg/kg, po administered daily for 9 consecutive days", "type": "functional", "summary_of_the_method": "as §2"}, "[13]": {"system": "NUGC-3", "assay": "Induction of microtubule arrangement aberration in human NUGC3 cells assessed as appearance of tubulin at 1 uM after 16 hrs FITC analysis", "type": "functional, cell-based", "summary_of_the_method": "(§4)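 NUGC-3 cells exposed to 1 μM for 16 h, then fixed in 4% formaldehyde 10 min and blocked with BSA. Stained with monoclonal anti-β-tubulin (1:200, 4 °C overnight) followed by FITC anti-mouse IgG (1:300, 1 h), and for DNA with Hoechst 33258 (1 μg/mL in 0.1% Triton X-100, 5 min). Imaged by confocal laser-scanning microscopy. DMSO vehicle control included.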"}, "[14]": {"system": "P388", "assay": "Anticancer activity against mouse P388 cells xenografted in iv dosed DBA/2J mouse assessed as increase in mouse life span administered daily for 4 consecutive", "type": "functional, organism-based", "summary_of_the_method": "(§5)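 Female DBA/2J mice, 5 weeks old, inoculated iv with 1 × 10^6 P388 cells each; dosing began one day later, 7–8 mice per group. Compound in DMSO diluted into 0.5% carboxymethyl cellulose (final DMSO <0.5%). Regimens: iv 2.5 or 7.5 (mg/kg)/day for 4 days; po gavage (0.1 mL) 25–200 (mg/kg)/day for 9 days. Vehicle-only controls. Survival checked twice daily; increase in life span computed from median survival time normalized to controls.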"}, "[15]": {"system": "P388", "assay": "Anticancer activity against mouse P388 cells xenografted in po dosed DBA/2J mouse assessed as increase in mouse life span administered daily for 9 consecutive days", "type": "functional, organism-based", "summary_of_the_method": "as §5"}, "[16]": {"system": "SW480", "assay": "Ex vivo antiproliferative activity against human SW480 cells xenografted in nude mouse assessed as BrdU incorporation into DNA after 96 hrs by immunostaining", "type": "functional, cell-based", "summary_of_the_method": "as §3"}, "[17]": {"system": "NUGC-3", "assay": "Induction of apoptosis in human NUGC3 cells assessed as DNA fragmentation at 1 uM after 16 hrs by Hoechst 33258 staining-based confocal laser-scanning microscopy", "type": "functional, cell-based", "summary_of_the_method": "as §4"}, "[18]": {"system": "P388", "assay": "Anticancer activity against mouse P388 cells xenografted in DBA/2J mouse assessed as increase in mouse life span at 7.5 mg/kg, iv administered daily for 4 consecutive days", "type": "functional", "summary_of_the_method": "as §1"}, "[19]": {"system": "Mus musculus", "assay": "Toxicity in DBA/2J mouse xenografted with mouse P388 cells assessed as body weight loss at 25 to 200 mg/kg, po administered daily for 9 consecutive days", "type": "organism-based", "design": "dose 25-200 mg/kg, route oral", "details": "in vivo"}, "[20]": {"system": "MKN-45", "assay": "Ex vivo antiproliferative activity against human MKN45 cells xenografted in nude mouse assessed as BrdU incorporation into DNA at 10 ug/mL after 96 hrs by immunostaining", "type": "functional, cell-based", "summary_of_the_method": "as §3"}, "[21]": {"system": "MKN-45", "assay": "Ex vivo apoptotic activity in human MKN45 cells xenografted in nude mouse assessed as DNA fragmentation at 10 ug/mL after 96 hrs by immunostaining", "type": "functional, cell-based"}, "[22]": {"system": "SW480", "assay": "Ex vivo antiproliferative activity against human SW480 cells xenografted in nude mouse assessed as BrdU incorporation into DNA at 10 ug/mL after 96 hrs by immunostaining", "type": "functional, cell-based", "summary_of_the_method": "as §3"}}, "note": "The source made the active and inactive calls. The calls are words filed in the database; no cut-off is given here."}
{"smiles": "COc1cc2c(c(OC)c1OC)-c1ccc(OC)c(=O)cc1[C@@H](NC(C)=O)CC2", "note": "[COLCHICINE]", "values": [{"measurement": "IC50", "setting": "[1]", "result": 10, "unit": "nM"}]}
{"smiles": "Nc1nc(-c2ccccc2)cn1/N=C/c1ccc(Cl)c(Cl)c1", "values": [{"measurement": "IC50", "setting": "[1]", "result": 740, "unit": "nM"}]}
{"smiles": "Nc1nc(-c2cccnc2)cn1/N=C/c1ccc(F)cc1", "values": [{"measurement": "IC50", "setting": "[1]", "result": 60, "unit": "nM"}]}
{"smiles": "Nc1nc(-c2cccnc2)cn1/N=C/c1ccc(Cl)cc1", "values": [{"measurement": "IC50", "setting": "[1]", "result": 230, "unit": "nM"}, {"measurement": "Activity", "setting": "[2]", "result": "Dose-dependent effect"}, {"measurement": "IC50", "setting": "[3]", "result": 270, "unit": "nM"}, {"measurement": "Activity", "setting": "[4]", "result": "Active"}, {"measurement": "Activity", "setting": "[5]", "result": "Active"}]}
{"smiles": "Nc1nc(-c2ccccc2)cn1/N=C/c1ccc(Cl)cc1", "values": [{"measurement": "Activity", "setting": "[6]", "result": 17, "unit": "%"}, {"measurement": "IC50", "setting": "[1]", "result": 60, "unit": "nM"}, {"measurement": "Activity", "setting": "[7]", "result": 71, "unit": "%"}, {"measurement": "Activity", "setting": "[2]", "result": "Dose-dependent effect"}, {"measurement": "IC50", "setting": "[8]", "result": 13000, "unit": "nM"}, {"measurement": "Activity", "setting": "[9]", "result": "Non-toxic"}, {"measurement": "Activity", "setting": "[10]", "result": 114, "unit": "%"}, {"measurement": "IC50", "setting": "[3]", "result": 2650, "unit": "nM"}, {"measurement": "Activity", "setting": "[11]", "result": "Dose-dependent effect"}, {"measurement": "Activity", "setting": "[12]", "result": 14, "unit": "%"}, {"measurement": "Activity", "setting": "[13]", "result": "Active"}, {"measurement": "Activity", "setting": "[14]", "result": "Dose-dependent effect"}, {"measurement": "Activity", "setting": "[15]", "result": "Dose-dependent effect"}, {"measurement": "Activity", "setting": "[16]", "result": "Dose-dependent effect"}, {"measurement": "Activity", "setting": "[17]", "result": "Active"}, {"measurement": "Activity", "setting": "[4]", "result": "Active"}, {"measurement": "Activity", "setting": "[18]", "result": 100, "unit": "%"}, {"measurement": "Activity", "setting": "[5]", "result": "Active"}, {"measurement": "Activity", "setting": "[19]", "result": "Non-toxic"}]}
{"smiles": "Nc1nc(-c2ccccn2)cn1/N=C/c1ccc(Cl)cc1", "values": [{"measurement": "IC50", "setting": "[1]", "result": 310, "unit": "nM"}]}
{"smiles": "Nc1nc(-c2ccccc2)c(-c2ccccc2)n1/N=C/c1ccc(Cl)cc1", "values": [{"measurement": "IC50", "setting": "[1]", "result": "> 10000", "unit": "nM"}]}
{"smiles": "Nc1nc(-c2ccccc2)cn1/N=C/c1ccccc1Cl", "values": [{"measurement": "IC50", "setting": "[1]", "result": 3970, "unit": "nM"}]}
{"smiles": "COc1ccccc1-c1cn(/N=C/c2ccc(Cl)cc2)c(N)n1", "values": [{"measurement": "IC50", "setting": "[1]", "result": 5200, "unit": "nM"}]}
{"smiles": "Nc1nc(-c2ccccc2)cn1/N=C/c1ccc(F)cc1", "values": [{"measurement": "IC50", "setting": "[1]", "result": 50, "unit": "nM"}, {"measurement": "Activity", "setting": "[20]", "result": "Active"}, {"measurement": "IC50", "setting": "[8]", "result": 34000, "unit": "nM"}, {"measurement": "Activity", "setting": "[10]", "result": 110, "unit": "%"}, {"measurement": "Activity", "setting": "[21]", "result": "Active"}, {"measurement": "Activity", "setting": "[22]", "result": "Active"}]}
{"smiles": "Nc1nc(-c2cccs2)cn1/N=C/c1ccc(Cl)cc1", "values": [{"measurement": "IC50", "setting": "[1]", "result": 80, "unit": "nM"}]}
{"smiles": "Nc1nc(-c2ccccc2)cn1/N=C/c1ccccc1", "values": [{"measurement": "IC50", "setting": "[1]", "result": 840, "unit": "nM"}]}
{"smiles": "Nc1nc(-c2ccsc2)cn1/N=C/c1ccc(Cl)cc1", "values": [{"measurement": "IC50", "setting": "[1]", "result": 50, "unit": "nM"}]}
{"smiles": "Cc1ccsc1/C=N/n1cc(-c2ccccc2)nc1N", "values": [{"measurement": "IC50", "setting": "[1]", "result": 910, "unit": "nM"}]}
{"smiles": "Nc1nc(-c2ccc(Cl)s2)cn1/N=C/c1ccc(Cl)cc1", "values": [{"measurement": "IC50", "setting": "[1]", "result": 3280, "unit": "nM"}]}
{"smiles": "Nc1nc(-c2ccccc2)cn1/N=C/c1ccc(C(F)(F)F)cc1", "values": [{"measurement": "IC50", "setting": "[1]", "result": 5770, "unit": "nM"}]}
{"smiles": "Nc1nc(-c2ccc(-c3ccccc3)cc2)cn1/N=C/c1ccc(Cl)cc1", "values": [{"measurement": "IC50", "setting": "[1]", "result": "> 10000", "unit": "nM"}]}
{"smiles": "Nc1nc(-c2ccccc2)cn1/N=C/c1cccc(Cl)c1Cl", "values": [{"measurement": "IC50", "setting": "[1]", "result": 5120, "unit": "nM"}]}
{"smiles": "Nc1nc(-c2ccccc2)cn1/N=C/c1ccc(Br)cc1", "values": [{"measurement": "IC50", "setting": "[1]", "result": 580, "unit": "nM"}]}
{"smiles": "Nc1nc(-c2ccccc2)cn1/N=C/c1ccnc2ccccc12", "values": [{"measurement": "IC50", "setting": "[1]", "result": "> 10000", "unit": "nM"}]}
{"smiles": "Nc1nc(-c2nccs2)cn1/N=C/c1ccc(Cl)cc1", "values": [{"measurement": "IC50", "setting": "[1]", "result": 510, "unit": "nM"}]}
